Data from ChEMBL document CHEMBL5653608 (Br J Pharmacol, 2011).
Active and inactive are the calls of the source. No cut-off for these calls is given here.

Experiments:
[1] = Displacement of [3H]-Iloprost from human LTB4 receptor assessed as inhibition constant incubated for 2 hrs by TopCount NXT counter based analysis
[2] = molecular target: T1, Prostaglandin E2 receptor EP1 subtype (Homo sapiens, UniProt P34995); test: Antagonist activity at human EP1 receptor expressed in CHO cells assessed as increase in cAMP level incubated for 30 mins followed by agonist addition measured after 90 mins; type: functional, cell-based
T1 sequence (P34995 whole entry): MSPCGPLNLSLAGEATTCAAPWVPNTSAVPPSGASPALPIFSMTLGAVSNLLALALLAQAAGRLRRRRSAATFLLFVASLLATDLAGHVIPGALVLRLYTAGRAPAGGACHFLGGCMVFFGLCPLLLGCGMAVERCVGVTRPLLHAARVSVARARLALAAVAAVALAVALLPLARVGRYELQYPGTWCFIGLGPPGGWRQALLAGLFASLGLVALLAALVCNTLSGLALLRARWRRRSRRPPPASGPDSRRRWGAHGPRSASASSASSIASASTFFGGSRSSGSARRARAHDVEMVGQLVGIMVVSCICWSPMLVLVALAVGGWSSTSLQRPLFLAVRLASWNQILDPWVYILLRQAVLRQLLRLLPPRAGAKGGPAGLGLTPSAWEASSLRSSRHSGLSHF

[3] = molecular target: Prostaglandin E2 receptor EP2 subtype (Canis lupus familiaris) (UniProt Q9XT82); test: Binding affinity to dog bronchiole EP2 receptor assessed as equilibrium binding constant incubated for 30 mins followed by agonist addition measured after 90 mins; type: tissue-based; conditions: filed as antagonist, time 120.0 min
[4] = Induction of relaxation in PGE2-induced carbachol pre-contracted C57BL/6 mouse trachea at 1 to 3 uM incubated for 30 mins relative to control (reference value: 11 +/- 3.2%); type: functional; set-up: scale not given: the % may be the effect or the level left; conditions: dose 1-3 µM, 0.5 h
[5] = Oral bioavailability in Sprague-Dawley rat at 1 mg/kg; type: ADME, organism-based; conditions: in vivo
[6] = molecular target: Prostaglandin E2 receptor EP4 subtype (Homo sapiens, UniProt P35408); test: Agonist activity at human EP4 receptor expressed in CHO cells incubated for 30 mins; type: functional, cell-based
How it was run: (§1)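 Reporter CHO cells (CRE β-lactamase host) stably expressing the human receptor, suspended in DMEM at 1 × 10^6 cells/mL. Compound in PBS/DMSO/pluronic buffer, preincubated with cells for 30 min at 37°C. In antagonist mode, agonist was then added for 90 min at 37°C; agonist mode used buffer instead. Cells were lysed by freezing, and cAMP was read by DiscoveRx enzyme-fragment luminescence after 4–20 h. Four-parameter logistic fit.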

[7] = molecular target: T2, Prostaglandin E2 receptor EP3 subtype (Homo sapiens, UniProt P43115); test: Antagonist activity at human EP3 receptor expressed in CHO cells assessed as increase in cAMP level incubated for 30 mins followed by agonist addition measured after 90 mins; type: functional, cell-based
T2 sequence (P43115 whole entry): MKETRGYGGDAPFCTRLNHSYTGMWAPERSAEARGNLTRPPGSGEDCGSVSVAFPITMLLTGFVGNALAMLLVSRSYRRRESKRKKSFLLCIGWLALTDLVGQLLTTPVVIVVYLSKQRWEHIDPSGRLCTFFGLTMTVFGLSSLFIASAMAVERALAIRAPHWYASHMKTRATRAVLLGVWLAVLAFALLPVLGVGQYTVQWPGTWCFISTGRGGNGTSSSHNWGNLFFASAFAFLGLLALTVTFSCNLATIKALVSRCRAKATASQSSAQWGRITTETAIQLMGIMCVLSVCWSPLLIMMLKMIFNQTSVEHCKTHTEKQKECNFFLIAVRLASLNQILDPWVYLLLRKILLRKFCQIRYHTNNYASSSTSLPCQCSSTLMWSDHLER

[8] = system: Rattus norvegicus; test: Effect on butaprost induced cutaneous blood flow in po dosed Sprague-Dawley rat measured upto 95 mins; type: functional, organism-based; conditions: dose 1-10 mg/kg
How it was run: (§2)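 Sprague Dawley rats (442–515 g) dosed orally with compound or vehicle (0.5% methylcellulose/0.1% Tween 80, 1 mL/kg). About 1 h 25 min later rats were placed under isoflurane and the abdomen shaved. Baseline laser Doppler scans were taken every 5 min for 35 min. Then 10 µL s.c. PGE2 (3 µg/mL) or butaprost (30 µg/mL) was injected, and scanning continued 60 min. Responses were vehicle-subtracted and normalized to the final three baselines. Peak and AUC0–60 were calculated.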

[9] = molecular target: Prostaglandin F2-alpha receptor (Homo sapiens, UniProt P43088); test: Displacement of [3H]-Iloprost from human FP receptor assessed as inhibition constant incubated for 2 hrs by TopCount NXT counter based analysis
[10] = molecular target: Prostacyclin receptor (Homo sapiens, UniProt P43119); test: Displacement of [3H]-Iloprost from human IP receptor assessed as inhibition constant incubated for 2 hrs by TopCount NXT counter based analysis
How it was run: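 Radioligand displacement with [3H]iloprost (20 µL of a 100 nM stock), using HEK membranes expressing human IP (10 µg per well). Buffer was 10 mM HEPES, 10 mM MgCl2, 1 mM EDTA, pH 7.4, with top concentration 10 µM. Nonspecific binding was defined with 10 µM carbacyclin. Incubated 2 h at room temperature with shaking, then filtered on GF/B, washed cold and counted by scintillation. FP, TP and LTB4 assays were run externally.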

[11] = molecular target: T3, Prostaglandin D2 receptor 2 (Homo sapiens, UniProt Q9Y5Y4); test: Antagonist activity at human CRTH2 receptor incubated for 30 mins followed by agonist addition measured after 90 mins; type: functional
T3 sequence (Q9Y5Y4 whole entry): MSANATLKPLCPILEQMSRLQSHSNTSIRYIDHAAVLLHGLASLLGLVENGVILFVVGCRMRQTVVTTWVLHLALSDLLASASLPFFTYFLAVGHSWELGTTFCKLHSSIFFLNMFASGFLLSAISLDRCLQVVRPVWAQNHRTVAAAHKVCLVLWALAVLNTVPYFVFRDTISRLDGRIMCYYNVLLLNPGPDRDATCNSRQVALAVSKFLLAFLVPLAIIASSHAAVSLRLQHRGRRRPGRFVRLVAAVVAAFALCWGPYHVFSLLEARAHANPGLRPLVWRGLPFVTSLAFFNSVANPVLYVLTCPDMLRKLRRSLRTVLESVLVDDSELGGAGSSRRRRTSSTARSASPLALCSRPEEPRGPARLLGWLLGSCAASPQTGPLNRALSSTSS
How it was run: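 CHO reporter cells expressing human CRTH2, run in the DiscoveRx cAMP format. Compound preincubated with cells for 30 min at 37°C, then cells were stimulated with 8 µM forskolin plus agonist for 90 min at 37°C. Cells were lysed at −80°C and cAMP was read by luminescence. IC50 from an unconstrained four-parameter logistic fit.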

[12] = system: Rattus norvegicus; test: Effect on butaprost-induced cutaneous blood flow in Sprague-Dawley rat assessed as reduction in mean cutaneous blood flow peak response at 10 mg/kg, po measured upto 95 mins; type: functional; set-up: scale not given: the % may be the effect or the level left; conditions: 1.583 h; how it was run: as §2
[13] = Inhibition of EFS-induced contraction of human myometrium assessed as butaprost IC50 at 100 nM incubated for 60 mins (reference value: 27.8 nM); type: functional, tissue-based
How it was run: (§3)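 Human myometrial strips (donors aged 24–76) in a 15 mL Krebs bath at 37°C, under EFS at 15 V, 1.5 ms pulses, 10 s every 100 s, at a submaximal 15 Hz. Antagonist (10 or 100 nM) or vehicle was equilibrated for 60 min. Cumulative butaprost (0.1 nM–10 µM) or PGE2 (0.1 nM–3 µM) was given for at least five EFS responses per concentration. pKB was calculated from same-donor concentration ratios.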

[14] = species on record: Canis lupus familiaris; test: Induction of relaxation in PGE2-induced carbachol pre-contracted rings of Beagle dog bronchioles at 3 to 100 nM incubated for 1 hr; type: functional, tissue-based; conditions: Bronchiole, dose 3-100 nM
How it was run: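 Beagle bronchiole rings held at 1 g tension in Krebs at 37°C (with propranolol and phentolamine), primed with 80 mM KCl. Rings were precontracted with 1 µM carbachol, then antagonist (3–100 nM) or vehicle was equilibrated for 1 h. Cumulative PGE2 relaxation curves followed, with final 10 µM nifedipine defining maximal relaxation. KB by the Lew and Angus method.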

[15] = Volume of distribution in Sprague-Dawley rat at 1 mg/kg, po; type: ADME, organism-based; conditions: in vivo
[16] = Inhibition of EFS-induced contraction of human myometrium assessed as butaprost IC50 at 10 nM incubated for 60 mins (reference value: 27.8 nM); type: functional, tissue-based; how it was run: as §3
[17] = molecular target: T1, Prostaglandin E2 receptor EP1 subtype; test: Agonist activity at human EP1 receptor expressed in CHO cells incubated for 30 mins; type: functional, cell-based
[18] = molecular target: T2, Prostaglandin E2 receptor EP3 subtype; test: Agonist activity at human EP3 receptor expressed in CHO cells incubated for 30 mins; type: functional, cell-based
[19] = Free plasma concentration in Sprague-Dawley rat at 1 to 10 mg/kg, po measured after 1.5 hrs; type: ADME, organism-based; conditions: in vivo, dose 1-10 mg/kg
[20] = molecular target: Prostaglandin E2 receptor EP2 subtype (Mus musculus) (UniProt Q62053); test: Binding affinity to mouse trachea EP2 receptor assessed as equilibrium binding constant incubated for 30 mins followed by agonist addition measured after 90 mins; type: tissue-based; conditions: filed as antagonist, time 120.0 min
[21] = Terminal half life in Sprague-Dawley rat at 1 mg/kg, po; type: ADME, organism-based; conditions: in vivo, read-out: beta t1/2 (converted)
[22] = molecular target: T4, Thromboxane A2 receptor (Homo sapiens, UniProt P21731); test: Displacement of [3H]-Iloprost from human TP receptor assessed as inhibition constant incubated for 2 hrs by TopCount NXT counter based analysis
T4 sequence (P21731 whole entry): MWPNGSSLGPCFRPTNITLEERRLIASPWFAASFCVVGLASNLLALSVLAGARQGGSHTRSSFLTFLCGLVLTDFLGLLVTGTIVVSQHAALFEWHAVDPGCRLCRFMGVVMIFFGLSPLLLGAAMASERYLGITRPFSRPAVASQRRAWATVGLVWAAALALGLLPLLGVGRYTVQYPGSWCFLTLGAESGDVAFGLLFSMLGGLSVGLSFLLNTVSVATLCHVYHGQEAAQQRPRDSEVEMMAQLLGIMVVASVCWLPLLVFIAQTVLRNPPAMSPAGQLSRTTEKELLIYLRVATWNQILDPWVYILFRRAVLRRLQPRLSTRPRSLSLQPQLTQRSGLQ

[23] = species on record: Mus musculus; test: Induction of relaxation in PGE2-induced carbachol pre-contracted C57BL/6 mouse trachea at 1 to 3 nM incubated for 30 mins; conditions: dose 1-3 nM
[24] = molecular target: T5, Prostaglandin D2 receptor (Homo sapiens, UniProt Q13258); test: Antagonist activity at human DP1 receptor expressed in CHO cells incubated for 30 mins followed by agonist addition measured after 90 mins; type: functional, cell-based; how it was run: as §1
T5 sequence (Q13258 whole entry): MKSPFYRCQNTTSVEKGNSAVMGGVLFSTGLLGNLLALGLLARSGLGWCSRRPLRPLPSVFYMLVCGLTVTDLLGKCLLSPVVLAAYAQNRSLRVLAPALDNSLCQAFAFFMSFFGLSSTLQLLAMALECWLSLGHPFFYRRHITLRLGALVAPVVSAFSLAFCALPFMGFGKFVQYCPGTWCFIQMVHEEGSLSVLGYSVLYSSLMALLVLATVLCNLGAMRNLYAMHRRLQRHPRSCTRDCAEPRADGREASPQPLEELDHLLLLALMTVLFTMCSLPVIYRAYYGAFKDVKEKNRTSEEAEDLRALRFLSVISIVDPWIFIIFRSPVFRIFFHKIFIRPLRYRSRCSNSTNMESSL

[25] = Free plasma concentration in Sprague-Dawley rat at 1 to 10 mg/kg, po measured after 3 hrs; type: ADME, organism-based; conditions: in vivo, dose 1-10 mg/kg
[26] = Induction of relaxation in PGE2-induced carbachol pre-contracted C57BL/6 mouse trachea incubated for 30 mins; type: functional, tissue-based
How it was run: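 Male C57BL/6 tracheal rings at 0.35 g tension in Krebs (95% O2/5% CO2, 37°C). Rings were precontracted with 10 µM carbachol before cumulative half-log PGE2 (0.1 nM–30 µM). Curves were repeated in the same ring after 30 min with 3 nM antagonist or DMSO, and 10 µM forskolin set maximal relaxation. pKB = log(CR−1) − log[B].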

[27] = system: Rattus norvegicus; test: Effect on butaprost-induced cutaneous blood flow in Sprague-Dawley rat assessed as reduction in mean cutaneous blood flow peak response by measuring AUC(0 to 60 mins) at 10 mg/kg, po measured upto 95 mins; type: functional; set-up: scale not given: the % may be the effect or the level left; conditions: 1.583 h; how it was run: as §2
[28] = Clearance in Sprague-Dawley rat at 1 mg/kg, po; type: ADME, organism-based; conditions: in vivo
[29] = Induction of relaxation in PGE2-induced carbachol pre-contracted C57BL/6 mouse trachea at 100 nM incubated for 30 mins relative to control (reference value: 11 +/- 3.2%); type: functional; set-up: scale not given: the % may be the effect or the level left; conditions: 0.5 h

Chain of Prostaglandin E2 receptor EP2 subtype (Canis lupus familiaris) (Q9XT82 whole entry): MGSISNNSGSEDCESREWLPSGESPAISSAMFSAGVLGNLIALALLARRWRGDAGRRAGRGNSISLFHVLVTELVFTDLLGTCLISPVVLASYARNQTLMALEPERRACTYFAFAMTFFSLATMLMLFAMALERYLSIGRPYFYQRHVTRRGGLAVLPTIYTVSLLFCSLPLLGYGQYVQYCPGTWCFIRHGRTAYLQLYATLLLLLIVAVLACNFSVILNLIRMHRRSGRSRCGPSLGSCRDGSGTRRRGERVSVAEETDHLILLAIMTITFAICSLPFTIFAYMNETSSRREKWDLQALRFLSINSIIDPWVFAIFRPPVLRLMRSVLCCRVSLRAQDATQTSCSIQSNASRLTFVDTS
Chain of Prostacyclin receptor (P43119 whole entry): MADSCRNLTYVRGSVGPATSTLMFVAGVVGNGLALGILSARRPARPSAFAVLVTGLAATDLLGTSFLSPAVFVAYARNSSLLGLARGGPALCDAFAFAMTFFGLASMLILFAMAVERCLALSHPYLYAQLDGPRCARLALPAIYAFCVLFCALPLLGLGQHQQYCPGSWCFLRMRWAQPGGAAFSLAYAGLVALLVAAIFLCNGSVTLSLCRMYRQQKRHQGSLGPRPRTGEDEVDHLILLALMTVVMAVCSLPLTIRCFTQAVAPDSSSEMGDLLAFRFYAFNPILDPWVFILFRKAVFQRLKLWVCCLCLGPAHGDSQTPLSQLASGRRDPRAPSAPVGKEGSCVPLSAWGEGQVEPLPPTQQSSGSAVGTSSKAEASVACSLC
Chain of Prostaglandin F2-alpha receptor (P43088 whole entry): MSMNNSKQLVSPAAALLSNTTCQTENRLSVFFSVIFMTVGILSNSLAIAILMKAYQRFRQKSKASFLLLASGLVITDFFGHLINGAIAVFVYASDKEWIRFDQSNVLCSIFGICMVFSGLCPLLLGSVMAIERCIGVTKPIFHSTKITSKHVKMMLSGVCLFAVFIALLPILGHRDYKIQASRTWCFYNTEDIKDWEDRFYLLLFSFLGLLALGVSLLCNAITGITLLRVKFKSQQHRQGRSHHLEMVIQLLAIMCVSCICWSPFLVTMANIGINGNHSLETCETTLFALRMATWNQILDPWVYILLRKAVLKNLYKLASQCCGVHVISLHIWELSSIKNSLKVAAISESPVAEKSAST
Chain of Prostaglandin E2 receptor EP4 subtype (P35408 whole entry, the tested form may be a part): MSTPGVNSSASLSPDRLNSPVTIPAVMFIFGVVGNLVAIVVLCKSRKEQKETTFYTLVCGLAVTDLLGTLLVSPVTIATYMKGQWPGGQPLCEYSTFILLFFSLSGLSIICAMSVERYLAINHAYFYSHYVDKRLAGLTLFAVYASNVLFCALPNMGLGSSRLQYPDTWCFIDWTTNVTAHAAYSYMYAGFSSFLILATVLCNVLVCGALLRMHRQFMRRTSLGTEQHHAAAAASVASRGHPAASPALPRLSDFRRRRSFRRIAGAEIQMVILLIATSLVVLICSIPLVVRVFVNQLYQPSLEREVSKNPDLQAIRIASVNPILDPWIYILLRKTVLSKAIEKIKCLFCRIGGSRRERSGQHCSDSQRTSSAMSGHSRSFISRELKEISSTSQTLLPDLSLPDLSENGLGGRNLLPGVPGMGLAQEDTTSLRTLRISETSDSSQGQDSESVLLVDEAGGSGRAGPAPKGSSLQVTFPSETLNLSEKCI
Chain of Prostaglandin E2 receptor EP2 subtype (Mus musculus) (Q62053 whole entry): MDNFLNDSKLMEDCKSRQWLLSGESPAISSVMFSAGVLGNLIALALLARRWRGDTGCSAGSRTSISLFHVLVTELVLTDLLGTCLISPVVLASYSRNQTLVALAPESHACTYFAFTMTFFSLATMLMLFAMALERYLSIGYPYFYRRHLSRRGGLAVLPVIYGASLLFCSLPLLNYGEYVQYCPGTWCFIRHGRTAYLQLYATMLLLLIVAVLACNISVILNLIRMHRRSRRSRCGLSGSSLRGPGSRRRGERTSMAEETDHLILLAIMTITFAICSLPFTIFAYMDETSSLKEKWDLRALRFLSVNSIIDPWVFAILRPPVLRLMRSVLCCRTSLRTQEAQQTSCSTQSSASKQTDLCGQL

COc1ccc2cc(OCC3(C(=O)O)CN(C(=O)c4ccc(F)cc4)C3)ccc2c1 [PF-04418948]
Ki [1]: 4.8 µM
IC50 [2]: > 10 µM
Kb [3]: 0.0025 µM
Activity [4]: 73.5%
bioavailability [5]: 78%
EC50 [6]: > 33.3 µM
IC50 [7]: > 10 µM
Activity [8]: Dose-Dependent Effect
Ki [9]: > 10 µM
Ki [10]: > 10 µM
IC50 [11]: 32 µM
Activity [12]: 41%
IC50 [13]: 0.353 µM
Activity [14]: Active
Vd [15]: 0.1 L/kg
IC50 [16]: 0.054 µM
EC50 [17]: > 10 µM
EC50 [18]: > 10 µM
Cp(f) [19]: 170 nM
Kb [20]: 0.0013 µM
half-life [21]: 8.8 h
Ki [22]: > 10 µM
Activity [23]: Active
IC50 [24]: > 32.8 µM
Cp(f) [25]: 94 nM
IC50 [26]: 0.0027 µM
Activity [27]: 61%
CL/F [28]: 0.3 mL/min/kg
Activity [29]: 106.8%
